Here are results for 28 molecules from ChEMBL document CHEMBL4396929, “Discovery and development of substituted thiadiazoles as inhibitors of Staphylococcus aureus Sortase A” (Bioorg Med Chem, 2019).

In data set [1] the target is T1, Sortase A (Staphylococcus aureus) (UniProt Q9S446).
T1 sequence (whole entry): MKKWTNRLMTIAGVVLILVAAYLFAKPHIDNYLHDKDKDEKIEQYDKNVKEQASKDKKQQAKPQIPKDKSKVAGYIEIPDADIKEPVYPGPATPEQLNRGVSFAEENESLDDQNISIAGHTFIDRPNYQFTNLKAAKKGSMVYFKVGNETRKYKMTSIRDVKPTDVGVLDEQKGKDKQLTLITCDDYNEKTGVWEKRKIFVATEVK
In words: Inhibition of recombinant Staphylococcus aureus wild type truncated C-terminal His6 tagged Srt A at 200 uM using Abz-Leu-Pro-Glu-Thr-Gly-Lys(Dnp)-NH2 as substrate preincubated for 15 mins followed by substrate addition measured after 60 mins by FRET assay relative to control. Put shortly:
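FRET read-out: cleavage of the internally quenched substrate relieves Dnp quenching of the Abz fluorophore, and the resulting fluorescence reports SrtA activity. Compound at 200 µM, 15 min preincubation with enzyme. Inhibition reported as mean ± SD, n = 3.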

For data set [2], the target named is T1, Sortase A (Staphylococcus aureus). In words: Binding affinity to Staphylococcus aureus SrtA by ligand based 1D CPMG relaxation dispersion NMR analysis. Put shortly:
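Ligand-observed 1D NMR: spectrum of ligand alone, then ligand with SrtA, acquired after a delay acting as a T2 filter. Binding is scored as a drop in ligand signal intensity.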

Data set [3] concerns the target T2, Sortase A (Staphylococcus aureus, UniProt Q9S446).
T2 sequence (Q9S446 whole entry): T1 sequence (whole entry)
The data set is described as follows: Inhibition of recombinant Staphylococcus aureus wild type truncated C-terminal His6 tagged Srt A using Abz-Leu-Pro-Glu-Thr-Gly-Lys(Dnp)-NH2 as substrate preincubated for 15 mins followed by substrate addition measured after 60 mins by FRET assay.

For data set [4], the target named is T1, Sortase A (Staphylococcus aureus). In words: Reversible ligand binding to Staphylococcus aureus SrtA using (Abz-Leu-Pro-Glu-Thr-Gly-Lys(Dnp)-NH2 as substrate by NMR competitive displacement analysis. Put shortly:
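Ligand-observed CPMG NMR uses a delay acting as a T2 filter. Spectra are taken of the ligand alone, then after SrtA is added, then after a known binder is added to compete for the site. Recovery of the ligand signal marks reversible, competitive binding.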

Data set [5] shares this target. In words: Inhibition of recombinant Staphylococcus aureus wild type truncated C-terminal His6 tagged Srt A at 167 uM using Abz-Leu-Pro-Glu-Thr-Gly-Lys(Dnp)-NH2 as substrate preincubated for 15 mins followed by substrate addition measured after 60 mins by FRET assay relative to control. The essentials: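 FRET activity assay with an internally quenched substrate. Cleavage by SrtA separates the Abz donor from the Dnp quencher, and the increase in fluorescence is read. Compound at 167 µM with 15 min incubation. Percent inhibition is given as mean ± SD, n = 2.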

The target is the same in data set [6]. The data set is described as follows: (§1) Inhibition of recombinant Staphylococcus aureus wild type truncated C-terminal His6 tagged Srt A using Abz-Leu-Pro-Glu-Thr-Gly-Lys(Dnp)-NH2 as substrate preincubated for 30 mins followed by substrate addition measured after 60 mins by FRET assay in presence of 0.5 mM reducing agent, DTT.
For data set [7] the target is unchanged. In words: Binding affinity to Staphylococcus aureus 15N-labeled SrtA by protein based 2D SOFAST-HMQC NMR analysis.
For data set [8], the target named is T2, Sortase A. The data set is described as follows: Inhibition of recombinant Staphylococcus aureus wild type truncated C-terminal His6 tagged Srt A using Abz-Leu-Pro-Glu-Thr-Gly-Lys(Dnp)-NH2 as substrate preincubated for 30 mins followed by substrate addition measured after 60 mins by FRET assay.
The target of data set [9] is T2, Sortase A. The data set is described as §1.
Data set [10] deals with Staphylococcus aureus. The data set is described as follows: Growth inhibition of Staphylococcus aureus CCUG 15915 measured after 18 to 24 hrs by broth microdilution assay. It is filed as organism-based. Background: In broth dilution the organism is exposed to a series of concentrations in liquid medium.
In data set [11] the test system is Staphylococcus aureus. In words: Growth inhibition of Staphylococcus aureus CCUG 17621 measured after 18 to 24 hrs by broth microdilution assay. It is filed as organism-based.
In data set [12] the test system is Escherichia coli. In words: Growth inhibition of Escherichia coli CCUG 17620 measured after 18 to 24 hrs by broth microdilution assay. It counts as organism-based. The settings on record: in vitro.
Data set [13] deals with T1, Sortase A (Staphylococcus aureus). In words: Inhibition of recombinant Staphylococcus aureus wild type truncated C-terminal His6 tagged Srt A at 200 uM using Abz-Leu-Pro-Glu-Thr-Gly-Lys(Dnp)-NH2 as substrate preincubated for 6.3 hrs followed by substrate addition measured after 60 mins by FRET assay relative to control.
For data set [14] the target is unchanged. In words: Covalent ligand binding to recombinant Staphylococcus aureus wild type truncated C-terminal His6 tagged SrtA assessed as enzyme modifications by measuring aminothiadiazolyl-thio (+130.96119 Da, +C2HN3S2) and nitrobenzyl-thio (+167.00410, +C7H5NO2S) fragments at 200 uM by LCMS analysis.
The target is the same in data set [15]. In words: Irreversible ligand binding to Staphylococcus aureus SrtA using (Abz-Leu-Pro-Glu-Thr-Gly-Lys(Dnp)-NH2 as substrate by competitive binding based 1D CPMG relaxation dispersion NMR analysis. The essentials: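 Ligand-observed CPMG competition: the ligand–SrtA sample is challenged with a known binder for the same site. Signal recovery indicates displacement and reversible binding; no recovery indicates irreversible binding.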

Data set [16] shares this target. The data set is described as follows: Covalent ligand binding to recombinant Staphylococcus aureus wild type truncated C-terminal His6 tagged SrtA assessed as enzyme modifications by measuring nicotinamido-thiadiazolyl thio (+235.98265 Da, +C8H4N4OS2) and nitrobenzyl-thio (+167.00410, +C7H5NO2S) fragments at 200 uM by LCMS analysis.

The source made the active and inactive calls. No cut-off for these calls is given here.

For the molecule `O=[N+]([O-])c1ccc(CSc2nnc(N3CCNCC3)s2)cc1`, the inhibition in [1] came out at 80%. Besides, the outcome in [2] was Active. Moreover, the IC50 in data set [3] came to 71 µM.

On to `Nc1nnc(Sc2ccc([N+](=O)[O-])c3nonc23)s1`, for which the outcome in data set [4], in data set [2] and in [7] was Active. For the same molecule, the inhibition in data set [5] was found to be 101%. In addition, the inhibition entry in [6] was “inactive”. Further, the IC50 in data set [3] was 6 to 6.2 µM.

For `O=[N+]([O-])c1ccc(CSc2nnc(N3CCOCC3)s2)cc1`, in data set [1], the inhibition was 104%. Further, the result in data set [2] was Active. Also, the IC50 in data set [3] came out at 9 µM.

Take `Nc1nnc(Sc2ccc([N+](=O)[O-])cc2)s1`: the inhibition in data set [1] amounted to 35%. In addition, the IC50 result in [8] is recorded as “Not Active”. Moreover, in data set [2], the result was inactive.

For `Nc1nnc(SCc2ccc(F)cc2)s1`, the inhibition in data set [1] stood at 5%. Further, the result in [2] was inactive.

Turning to `Nc1nnc(SCCc2cccc([N+](=O)[O-])c2)s1`, in data set [1], the inhibition stood at 13%. Besides, the outcome in data set [2] was inactive.

For the molecule `Nc1nnc(SCc2ccc3ccccc3c2)s1`, in data set [1], the inhibition amounted to 13%.

In the case of `O=c1c(O)c(-c2ccc(O)cc2O)oc2cc(O)cc(O)c12` [MORIN], in [9], the IC50 came out at 19 µM.

Consider `O=[N+]([O-])c1cccc(CSc2nnc(N3CCNCC3)s2)c1`, for which the MIC in data set [10], in data set [11] and in data set [12] was above 256 µg/mL in each case. The inhibition turned out to be 27% in data set [1] and 38% in data set [13]. In [2], the outcome was inactive.

On to `N#Cc1ccccc1CSc1nnc(N)s1`, for which the MIC in [10], in [11] and in data set [12] was above 256 µg/mL each time. The inhibition in data set [1] is 1%. For the same molecule, in data set [2], the result was Active. Further, in data set [3], the IC50 was found to be 1740 µM.

As for `Nc1nnc(SCc2ccc([N+](=O)[O-])cc2)s1`, the MIC in data set [10], in data set [11] and in data set [12] was above 256 µg/mL in each case. For the same molecule, the result in data set [14] and in [2] was Active. Also, in [1], the inhibition stood at 101%. The inhibition entry in data set [6] was “inactive”. Moreover, the IC50 in data set [3] amounted to 26 µM.

`Nc1nnc(Sc2ccccc2)s1`: in data set [1], the inhibition came out at 25%. Besides, the result in [2] was inactive.

Turning to `O=C(Nc1nnc(SCc2cccc([N+](=O)[O-])c2)s1)c1ccncc1`, the MIC in data set [10], in data set [11] and in data set [12] was above 256 µg/mL in each case. Further, in [1], the inhibition is 8%. Further, in [2], the outcome was Active.

`CC(C)n1c(S)nc2c1c(=O)n(C)c(=O)n2C`: the outcome in [15] was Active. The IC50 in [3] worked out at 50 µM.

For the molecule `Nc1nnc(SCc2ccccc2)s1`, the inhibition in data set [1] came to 0%. Further, the outcome in data set [2] was inactive.

Consider `CCSc1c(S)cnn(-c2ccccc2)c1=O`, for which the half-maximal inhibitory concentration (IC50) in data set [3] is 3 µM.

For the molecule `O=C(Nc1nnc(SCc2cccc([N+](=O)[O-])c2)s1)c1ccco1`, the inhibition in [1] was found to be 6%.

`O=[N+]([O-])c1cccc(CSc2nnc(Nc3cccnc3)s2)c1`: the inhibition in data set [1] came to 37%.

As to `O=[N+]([O-])c1cccc(CSc2nnc(N3CCOCC3)s2)c1`, the MIC in data set [10], in data set [11] and in data set [12] was above 256 µg/mL in each case. Moreover, in data set [1], the inhibition is 29%. Moreover, the result in data set [2] was Active.

For `Nc1nnc(SCc2cccc([N+](=O)[O-])c2)s1`, the MIC in [10], in data set [11] and in data set [12] was above 256 µg/mL in each case. Besides, the inhibition in data set [1] was found to be 11%. The outcome in data set [2] was Active. Moreover, the IC50 in data set [3] amounted to 521 µM.

Turning to `O=C(Nc1nnc(SCc2ccc([N+](=O)[O-])cc2)s1)c1ccncc1`, the inhibition in data set [1] amounted to 99%. Moreover, in [2], the result was inactive. For the same molecule, the IC50 in [3] is 42 µM.

`O=[N+]([O-])c1cccc(CSc2nnc(Br)s2)c1`: the inhibition in data set [1] amounted to 19%.

On to `CC(=O)Nc1nnc(SCc2ccc([N+](=O)[O-])cc2)s1`, for which the inhibition in data set [1] was determined as 94%. In addition, the outcome in data set [2] was Active. The IC50 in [3] was 127 µM.

Turning to `O=C(Nc1nnc(SCc2cccc([N+](=O)[O-])c2)s1)c1cccnc1`, the inhibition in [1] amounted to 13%.

Turning to `CC(=O)Nc1nnc(SCc2cccc([N+](=O)[O-])c2)s1`, the MIC in data set [10], in data set [11] and in [12] was above 256 µg/mL each time. For the same molecule, the inhibition in data set [1] came out at 18%.

On to `N#Cc1ccc(CSc2nnc(N)s2)cc1`, for which the inhibition in data set [1] was determined as 2%. In addition, the outcome in [2] was inactive.

For the molecule `FC(F)(F)c1ccnc(Sc2nc[nH]n2)n1`, the IC50 in data set [3] was found to be 19 µM.

Turning to `O=C(Nc1nnc(SCc2ccc([N+](=O)[O-])cc2)s1)c1cccnc1`, in data set [1], the inhibition was found to be 100%. Further, the inhibition entry in [6] is “inactive”. Further, the outcome in [16] was Active. Also, the result in data set [2] was inactive. For the same molecule, in data set [3], the IC50 was found to be 3.8 µM.

Usually inhibition stands for the drop in the measured response relative to a control, in per cent. One may read the IC50 as the midpoint of a concentration-inhibition curve.
